Measured values reported in ChEMBL document CHEMBL3997810, “A Novel Potent Anticancer Compound Optimized from a Natural Oridonin Scaffold Induces Apoptosis and Cell Cycle Arrest through the Mitochondrial Pathway” (J Med Chem, 2017).
Calls of active or inactive are those of the source. No cut-off for these calls is given here.

Columns and labels:
[1] = system: Mus musculus; test: Toxicity in Balb/c nude mouse xenografted with human MCF7 cells assessed as morphological changes in spleen at 20 mg/kg/day, iv for 4 weeks by hematoxylin and eosin staining based microscopic method; type: organism-based; conditions: in vivo, 672 h
Summary of the method: (§1)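 Male BALB/c nude mice aged six weeks received 1 × 10^6 MCF-7 cells subcutaneously in the right flank. After 7 d they were randomized and dosed 20 mg/kg iv once daily in 10% DMF/2% poloxamer/88% saline; saline control. Heart, liver, spleen, lung and kidney were fixed in 4% paraformaldehyde, paraffin-embedded, sectioned at 5 μm, H&E stained and examined microscopically.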

[2] = system: MCF7; test: Cell cycle arrest in human MCF7 cells assessed as accumulation at G1 phase at 0.125 uM after 48 hrs by propidium iodide staining based flow cytometry (reference value: 49.77%); type: functional
Summary of the method: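 MCF-7 cells, 5 × 10^4 per well, seeded overnight, then exposed to 0.125–1 μM compound, or DMSO, for 48 h. Ethanol-fixed (70%, −20 °C, 12 h) and stained with PI/RNase at 37 °C for 30 min. Phase distribution determined by flow cytometry.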

[3] = Antiproliferative activity against human NCI-H460/MX20 cells after 48 hrs by MTT assay; type: functional, cell-based; conditions: NCI-H460/MX20, 48 h
Summary of the method: (§2)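 Colorimetric MTT assay. KB-3-1, NCI-H460 and Bel-7404 cells were seeded at 4000 cells/well; resistant KB/CP4, NCI-H460/MX20 and Bel-7404/CP20 were seeded at 7000 cells/well. Cells were pre-incubated 24 h at 37 °C, 5% CO2, then exposed to a compound concentration series for 48 h with DMSO ≤0.25%. Absorbance read at 570 nm. Quadruplicate wells, three repeats; means ± SD.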

[4] = system: MCF7; test: Induction of apoptosis in human MCF7 cells assessed as necrotic cells at 1 uM after 24 hrs by Annexin-V FITC/propidium iodide staining based flow cytometry (reference value: 0.102%); type: functional
[5] = system: MCF7; test: Induction of apoptosis in human MCF7 cells assessed as increase in Bad protein expression at 0.5 to 1 uM after 48 hrs by Western blot method; type: functional, cell-based
Summary of the method: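 MCF-7 cells were treated at 0, 0.125, 0.25, 0.5 or 1 μM for 48 h, washed in ice-cold PBS and lysed on ice for 20 min. Lysates were spun at 13,000 g, 4 °C. 20 μg protein was run on SDS-PAGE and blotted to PVDF, probed overnight at 4 °C with primary antibodies, then with fluorescent secondary antibodies. Band density was expressed relative to β-actin; three independent experiments.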

[6] = system: Bel-7402; test: Cell cycle arrest in human Bel7402 cells assessed as accumulation at S phase at 4 uM after 48 hrs by propidium iodide staining based flow cytometry (reference value: 8.78%); type: functional
[7] = system: MCF7; test: Induction of apoptosis in human MCF7 cells assessed as necrotic cells at 0.5 uM after 24 hrs by Annexin-V FITC/propidium iodide staining based flow cytometry (reference value: 0.102%); type: functional
[8] = system: MCF7; test: Induction of apoptosis in human MCF7 cells assessed as necrotic cells at 0.125 uM after 24 hrs by Annexin-V FITC/propidium iodide staining based flow cytometry (reference value: 0.102%); type: functional
[9] = system: MCF7; test: Downregulation of CyclinB protein expression in human MCF7 cells after 48 hrs by Western blot method; type: functional, cell-based
Summary of the method: (§3)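 MCF-7 cells exposed to 0–1 μM compound for 48 h, then lysed on ice. Lysate (20 μg protein) run on 8–12% SDS-PAGE and transferred to PVDF. Probed overnight at 4 °C with primary antibodies, then fluorescent secondaries. Band densities normalized to β-actin. Mean ± SD of three independent experiments.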

[10] = Selectivity ratio of IC50 for human KB/CP4 cells to IC50 for human KB-3-1 cells
[11] = system: Bel-7402; test: Cell cycle arrest in human Bel7402 cells assessed as accumulation at G1 phase at 2 uM after 48 hrs by propidium iodide staining based flow cytometry (reference value: 34.61%); type: functional
[12] = system: BEL-7404 tumor cell line; test: Antiproliferative activity against human Bel7404 cells after 48 hrs by MTT assay; type: functional, cell-based; conditions: BEL-7404, 48 h; summary of the method: as §2
[13] = system: Mus musculus; test: Toxicity in Balb/c nude mouse xenografted with human MCF7 cells assessed as changes in body weight at 20 mg/kg/day, iv for 4 weeks measured once in 2 days during compound dosing; type: organism-based; conditions: in vivo
Summary of the method: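 Mice received 1 × 10^6 tumor cells subcutaneously in the right flank: MCF-7 in male BALB/c nude mice aged six weeks, H22 in male ICR mice aged five weeks. After 7 d they were randomized (six or eight per group). Dosing was 20 mg/kg iv daily in 10% DMF/2% poloxamer/88% saline for 21 or 28 days; saline control. Body weight was recorded every 2 days.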

[14] = system: Mus musculus; test: Toxicity in Balb/c nude mouse xenografted with human MCF7 cells assessed as morphological changes in lungs at 20 mg/kg/day, iv for 4 weeks by hematoxylin and eosin staining based microscopic method; type: organism-based; conditions: in vivo, 672 h; summary of the method: as §1
[15] = system: MCF7; test: Inhibition of colony formation in human MCF7 cells incubated for 24 hrs measured after 10 days by crystal violet staining based microscopic method; type: functional, cell-based
Summary of the method: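 MCF-7 cells were plated at 3 × 10^2 per well and left overnight, then exposed to 0, 75, 150 or 300 nM (DMSO vehicle) for 24 h. Medium was removed and cells grew a further 10 days. Colonies were fixed in methanol for 15 min, stained with 0.1% crystal violet for 15 min and counted; a colony was >50 cells. At least three independent experiments, mean ± SD.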

[16] = system: KB 3-1; test: Antiproliferative activity against human KB-3-1 cells after 48 hrs by MTT assay; type: functional, cell-based; conditions: KB 3-1, 48 h; summary of the method: as §2
[17] = system: MCF7; test: Antiproliferative activity against human MCF7 cells after 72 hrs by MTT assay; type: functional, cell-based; conditions: MCF7, 72 h
Summary of the method: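 MGC-803 and MCF-7 cells grown in DMEM (MCF-7 with 1× NEAA); Bel-7402 and K562 grown in RPMI 1640; all media with 10% FBS. Cells seeded at 3500/well, pre-incubated 24 h, then exposed to compounds in fresh medium (DMSO ≤0.25%) for 72 h at 37 °C. MTT read-out at 570 nm. Quadruplicate wells, repeated three times; means ± SD (n = 3).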

[18] = system: Bel-7402; test: Cell cycle arrest in human Bel7402 cells assessed as accumulation at S phase at 2 uM after 48 hrs by propidium iodide staining based flow cytometry (reference value: 8.78%); type: functional
[19] = system: MCF7; test: Induction of apoptosis in human MCF7 cells assessed as necrotic cells at 0.25 uM after 24 hrs by Annexin-V FITC/propidium iodide staining based flow cytometry (reference value: 0.102%); type: functional
[20] = system: MCF7; test: Induction of apoptosis in human MCF7 cells assessed as late apoptotic cells at 0.125 uM after 24 hrs by Annexin-V FITC/propidium iodide staining based flow cytometry (reference value: 0.255%); type: functional
[21] = system: NCI-H460; test: Antiproliferative activity against human NCI-H460 cells after 48 hrs by MTT assay; type: functional, cell-based; conditions: NCI-H460, 48 h; summary of the method: as §2
[22] = system: MCF7; test: Downregulation of cdc2 protein expression in human MCF7 cells after 48 hrs by Western blot method; type: functional, cell-based; summary of the method: as §3
[23] = system: Bel-7402; test: Cell cycle arrest in human Bel7402 cells assessed as accumulation at G1 phase at 1 uM after 48 hrs by propidium iodide staining based flow cytometry (reference value: 34.61%); type: functional

IC50 [12]: 5.94 µM
IC50 [16]: 5.7 µM
IC50 [17]: 0.08 µM
IC50 [21]: 2.62 µM
Structure (SMILES): C=C1C(=O)[C@]23[C@H](OC(=O)/C=C/c4ccccc4)[C@H]1CC[C@H]2[C@]12C=CCC(C)(C)[C@H]1[C@H](O)[C@]3(O)OC2
Activity [1]: Non-Toxic
Activity [2]: 49.27%
IC50 [3]: 13.6 µM
Activity [4]: 1.14%
Activity [5]: Active
Activity [6]: 9.55%
Activity [7]: 2.18%
Activity [8]: 1.14%
Activity [9]: Dose-dependent effect
Ratio IC50 [10]: <1
Activity [11]: 31.15%
Activity [13]: Non-Toxic
Activity [14]: Non-Toxic
inhibition [15]: Dose-dependent effect
Activity [18]: 10.78%
Activity [19]: 2.39%
Activity [20]: 9.32%
Activity [22]: Dose-dependent effect
Activity [23]: 32.12%
